Data set [1] can be described thus: Solubility in culture medium in presence of 5% fetal calf serum. Type of data set: physicochemical. The conditions noted are these: culture medium with 5% fetal calf serum.
Data set [2] relates to HT-29. Kind of data set: Cytotoxicity against human HT29 cells under hypoxic conditions after 4 hrs. The class given is functional, cell-based. The conditions noted are these: HT-29, 4 h.
Data set [3] deals with HT-29. Put plainly: Ratio of IC50 for HT29 cells under oxic conditions to hypoxic conditions after 4 hrs. The class given is functional, Homo sapiens.
The subject of data set [4] is SiHa. Kind of data set: Cytotoxicity against human SiHa cells under hypoxic conditions after 4 hrs. Type of data set: functional, cell-based.
In data set [5] the test system is SiHa. Put plainly: Ratio of IC50 for SiHa cells under oxic conditions to hypoxic conditions after 4 hrs. The class given is functional, Homo sapiens.
For data set [6], the system named is HT-29. Kind of data set: Diffusion coefficient, D in HT29 multicellular layers. The class given is ADME, cell-based. The conditions noted are these: human. The essentials: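 HT29 multicellular layers were grown 3 days on collagen-coated Teflon membranes, equilibrated 60 min under 95% O2/5% CO2 at 37 °C, then placed in a diffusion chamber. Donor and receiver were sampled up to 5 h and assayed by HPLC. D came from fitting both profiles to a Fickian model with membrane and MCL in series, corrected by support-only Ds.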

The test system of data set [7] is HT-29. Put plainly: Effect on human HT29 cells under hypoxic conditions assessed as drug level causing 10% clonogenic survival. The class given is functional. The essentials:
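HT29 suspensions (1 or 2 × 10^6 cells/mL) in serum-free medium were stirred under 5% CO2/95% N2 for 90 min. Drug was added from deoxygenated DMSO stock at a level giving about 10% survival at 1 h, and samples were taken up to 3 h. Clonogenic survival (14 days, methylene blue) was fitted with the HPLC concentration–time data, and the 10% survival exposure was interpolated.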

In another data set the test system is Mus musculus. Kind of data set: Toxicity in ip dosed CD1 mouse. The class given is organism-based. The conditions noted are these: in vivo. The essentials:
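MTD in CD-1 homozygous nude mice after single i.p. doses (HCl salts in saline, 5% DMSO/saline or lactate buffer pH 4.0), escalated in 1.33-fold increments. MTD taken as the highest dose causing no death, no body weight loss >15% and no other severe morbidity in any of 6 mice.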

Data set [8] is described as follows: Cmax in CD1 mouse at 316 umol/kg, ip. Type of data set: ADME, organism-based. Also on record: dose 316 umol/kg, route intraperitoneal. The conditions noted are these: in vivo. The essentials: (§1)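 Single i.p. dose to CD-1 homozygous nude mice, drug as HCl salt in 0.9% saline, 5% DMSO/saline or lactate buffer (pH 4.0). Plasma total drug measured by HPLC at 75 or 100% of MTD (MTD from 1.33-fold dose steps, 6 mice). Noncompartmental analysis gave AUC, Cmax and t1/2.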

A short description of data set [9]: Half life in CD1 mouse at 316 umol/kg, ip. The class given is ADME, organism-based. The conditions noted are these: in vivo. The essentials: as §1
Data set [10] relates to HT-29. Kind of data set: Antitumor activity against human HT29 cells implanted in CD1 mouse assessed as clonogenic survival at 316 umol/kg, ip after 18 hrs relative to control. The class given is functional. The essentials: (§2)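 HT29 xenografts in CD-1 homozygous nude mice; single i.p. dose of drug alone, formulated as the HCl salt in 0.9% saline, 5% DMSO/saline or lactate buffer (pH 4.0). Tumors excised 18 h later, dissociated to single-cell suspensions and plated. Clonogens/g of tumor counted; surviving fraction = treated/control clonogens/g.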

The subject of data set [11] is HT-29. Put plainly: Antitumor activity against human HT29 cells implanted in CD1 mouse at 316 umol/kg, ip administered 5 mins after irradiation by excision assay relative to radiation alone. Type of data set: functional. The method, boiled down:
(§3)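 Hypoxic-cell excision assay in HT29 xenografts in CD-1 homozygous nude mice. Mice received 20 Gy γ radiation to sterilize oxic tumor cells, then a single i.p. drug dose (HCl salt in saline, 5% DMSO/saline or pH 4.0 lactate buffer) 5 min later. Tumors excised at 18 h and plated for clonogens/g. Log cell kill = log(clonogens/g, radiation only) − log(clonogens/g, radiation plus drug).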

A short description of data set [12]: Protein binding in mouse plasma by equilibrium dialysis. The class given is ADME, cell-free. The conditions noted are these: read-out: PPB (converted). On the technique in general: In equilibrium dialysis only unbound substance equilibrates across the membrane.
Data set [13] in a line: Cmax in CD1 mouse at 562 umol/kg, ip. The class given is ADME, organism-based. Also noted: dose 562 umol/kg, route intraperitoneal. The conditions noted are these: in vivo. The essentials:
as §1

A short description of data set [14]: Half life in CD1 mouse at 562 umol/kg, ip. The class given is ADME, organism-based. The conditions noted are these: in vivo. The essentials:
as §1

Data set [15] deals with HT-29. Kind of data set: Antitumor activity against human HT29 cells implanted in CD1 mouse assessed as clonogenic survival at 562 umol/kg, ip after 18 hrs relative to control. Type of data set: functional. The essentials:
as §2

In data set [16] the test system is HT-29. Kind of data set: Antitumor activity against human HT29 cells implanted in CD1 mouse at 562 umol/kg, ip administered 5 mins after irradiation by excision assay relative to radiation alone. Type of data set: functional. The method, boiled down: as §3
Data set [17] can be described thus: Cmax in CD1 mouse at 133 umol/kg, ip. Type of data set: ADME, organism-based. Also noted: dose 133 umol/kg, route intraperitoneal. The conditions noted are these: in vivo. The essentials:
as §1

Data set [18] in a line: AUC in CD1 mouse at 133 umol/kg, ip. Type of data set: ADME, organism-based. The conditions noted are these: plasma. The method, boiled down:
as §1

Data set [19] relates to HT-29. Put plainly: Antitumor activity against human HT29 cells implanted in CD1 mouse assessed as clonogenic survival at 133 umol/kg, ip after 18 hrs relative to control. The class given is functional. The method, boiled down:
as §2

The test system of data set [20] is HT-29. Kind of data set: Antitumor activity against human HT29 cells implanted in CD1 mouse at 133 umol/kg, ip administered 5 mins after irradiation by excision assay relative to radiation alone. Type of data set: functional. The essentials:
as §3

A short description of data set [21]: Cmax in CD1 mouse at 750 umol/kg, ip. Type of data set: ADME, organism-based. Also noted: dose 750 umol/kg, route intraperitoneal. The conditions noted are these: in vivo. The essentials: as §1
A short description of data set [22]: Half life in CD1 mouse at 750 umol/kg, ip. Type of data set: ADME, organism-based. The conditions noted are these: in vivo. The method, boiled down:
as §1

The nature of data set [23]: AUC in CD1 mouse at 750 umol/kg, ip. Type of data set: ADME, organism-based. The conditions noted are these: plasma. The essentials: as §1
In data set [24] the test system is HT-29. Kind of data set: Antitumor activity against human HT29 cells implanted in CD1 mouse assessed as clonogenic survival at 750 umol/kg, ip after 18 hrs relative to control. Type of data set: functional. The method, boiled down:
as §2

Data set [25] relates to HT-29. Put plainly: Antitumor activity against human HT29 cells implanted in CD1 mouse at 750 umol/kg, ip administered 5 mins after irradiation by excision assay relative to radiation alone. The class given is functional. The method, boiled down:
as §3

The nature of data set [26]: Cmax in CD1 mouse at 421 umol/kg, ip. Type of data set: ADME, organism-based. Also noted: dose 421 umol/kg, route intraperitoneal. The conditions noted are these: in vivo. The essentials:
as §1

The nature of data set [27]: Half life in CD1 mouse at 421 umol/kg, ip. The class given is ADME, organism-based. The conditions noted are these: in vivo. The essentials:
as §1

Data set [28] is described as follows: AUC in CD1 mouse at 421 umol/kg, ip. Type of data set: ADME, organism-based. The conditions noted are these: plasma. The method, boiled down:
as §1

Molecules are shown by their SMILES. pIC50: −log10 of the molar value.

With `CCCN(CCC)CCNc1n[n+]([O-])c2ccccc2[n+]1[O-]`, the solubility in data set [1] is > 25 mM. The pIC50 is 5.77 with HT-29 [2] and 5.70 in the data set with SiHa [4]. Also, the “Ratio IC50” value with HT-29 [3] worked out at 82; with SiHa [5], 68. Further, in the data set on HT-29 [6], the D stood at 1.71e-06 cm²/s. Besides, the Activity in the data set on HT-29 [7] stood at 3.9 µM·h. Moreover, the MTD in the data set on Mus musculus was 316 µmol/kg. In data set [8], this compound had a Cmax of 17 µM. The same compound gave a half-life in data set [9] of 11.8 min. The LCK amounted to 0.01 in the data set on HT-29 [10] and 0.25 with HT-29 [11]. Also, the fraction unbound in [12] is 0.023.

`Cc1ccc2c(c1)[n+]([O-])c(NCCN(C)C)n[n+]2[O-]`: in data set [1], the solubility was > 51 mM. Moreover, the results for the pIC50 in the data set with HT-29 [2] and with SiHa [4] were 5.72 and 5.96, respectively. Also, the “Ratio IC50” value in the data set on HT-29 [3] came out at 159; in the data set with SiHa [5], 200. The D with HT-29 [6] stood at 3.99e-07 cm²/s. For the same compound, the Activity with HT-29 [7] was 6.3 µM·h. The compound further gave an MTD with Mus musculus of 562 µmol/kg. In addition, in [13], the Cmax was 104 µM. In data set [14], this compound yielded a half-life of 22.5 min. Further, the values for the LCK in the data set on HT-29 [15] and in the data set on HT-29 [16] were 0.07 and 1, respectively. In data set [12], the fraction unbound is 0.04.

As to `Nc1n[n+]([O-])c2ccccc2[n+]1[O-]` [TIRAPAZAMINE], the solubility in [1] is 8.9 mM. The pIC50 was 5.29 with HT-29 [2] and 5.60 in the data set on SiHa [4]. The compound also returned a D with HT-29 [6] of 4.04e-07 cm²/s. Besides, the Activity in the data set on HT-29 [7] came out at 24.3 µM·h. In addition, the MTD in the data set with Mus musculus stood at 178 µmol/kg. Moreover, the concentration in data set [17] peaked (Cmax) at 61.7 µM. Also, in data set [18], the exposure (AUC) is 49.2 µM·h. Besides, the LCK in the data set on HT-29 [19] worked out at 0.15; in the data set on HT-29 [20] it was 0.59.

`CCc1ccc2c(c1)[n+]([O-])c(NCCCN1CCOCC1)n[n+]2[O-]`: in [1], the solubility came out at 55 mM. Further, the pIC50 in the data set on HT-29 [2] is 4.98; in the data set with SiHa [4], 5.25. Moreover, the “Ratio IC50” value with HT-29 [3] was >36; in the data set with SiHa [5], 66. Further, the Activity in the data set on HT-29 [7] was 56.5 µM·h. This compound also gave an MTD in the data set on Mus musculus of 1000 µmol/kg. In data set [21], the Cmax is 139 µM. Also, in [22], the half-life came to 24.9 min. In data set [23], the AUC was 94.8 µM·h. For the same compound, the results for the LCK in the data set with HT-29 [24] and in the data set with HT-29 [25] were 0.13 and 0.82, respectively.

With `CCOc1ccc2c(c1)[n+]([O-])c(NCCN(C)C)n[n+]2[O-]`, the solubility in data set [1] was > 50 mM. The pIC50 is 5.59 with HT-29 [2] and 6.10 with SiHa [4]. The “Ratio IC50” value in the data set on HT-29 [3] worked out at 121; in the data set with SiHa [5] it was 245. Also, the Activity in the data set on HT-29 [7] was 50.1 µM·h. The MTD in the data set on Mus musculus was determined as 1000 µmol/kg. The Cmax in data set [21] worked out at 85.7 µM. Further, the half-life in data set [22] was 31.6 min. For the same compound, the AUC in data set [23] is 82.3 µM·h. Further, the LCK with HT-29 [24] was determined as 0.09; in the data set with HT-29 [25], 0.83.

Regarding `Cc1ccc2c(c1)[n+]([O-])c(NCCN1C(C)CCCC1C)n[n+]2[O-]` (stereo unspecified), the solubility in data set [1] is 48 mM. For the same compound, the negative logarithm of the IC50 (pIC50) in the data set with HT-29 [2] was 5.55; with SiHa [4] it was 6.10. In addition, the figures for the “Ratio IC50” value in the data set on HT-29 [3] and in the data set with SiHa [5] were 126 and 159, respectively. The same compound showed a D in the data set with HT-29 [6] of 9.45e-07 cm²/s. Also, the Activity with HT-29 [7] worked out at 15.4 µM·h. This compound also gave an MTD with Mus musculus of 421 µmol/kg. The peak level in [26] (Cmax) was 19.6 µM. Further, the half-life in data set [27] was 19.1 min. In [28], this compound showed an AUC of 18.3 µM·h.

The solubility is the dissolved amount per volume that the medium holds. A word on the pIC50: it is the negative decadic logarithm of the IC50, by convention in mol/L. High values mean a low IC50, low ones a high IC50. Broadly, the Cmax is the maximum level reached in the sampled fluid or tissue. By half-life is commonly meant how long it takes for the measured level to halve. Low values mean fast loss, high ones slow loss. As a reminder, the AUC is concentration integrated over time. Higher therefore signals high exposure.

For the origin of these results see ChEMBL document CHEMBL1138329, “Pharmacokinetic/pharmacodynamic model-guided identification of hypoxia-selective 1,2,4-benzotriazine 1,4-dioxides with antitumor activity: the role of extravascular transport” (J Med Chem, 2007).
